Source: PubChem BioAssay AID623918 (The Scripps Research Institute Molecular Screening Center, 2012)

system: E. coli V66 Hfr conjugation, recombinant frequency by colony plating; experiment: reduction of Hfr conjugational recombinant frequency – colony formation, V66 E. coli, provider lab, counter-screen for AddAB inhibitor project, late-stage follow-up (AID 623918)
Summary of the method: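 Test system – E. coli F- recipient by Hfr donor mating · Reagent – Hfr donor, 1:10 donor to recipient · Compound – 5 doses, 0.03–100 µM · Timing – 1 h recipient growth, 30 min mating, 1.5 h compound exposure · Technique – colony counting after differential plating for His+ StrR recombinants, viability on non-selective plates · Controls – DMSO-only culture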

| Structure (SMILES) | IC50 [nM] |
| --- | --- |
| O=C(Nc1ncccn1)c1ccc([N+](=O)[O-])o1 | 30 |
| C=CCn1c(Sc2ncc([N+](=O)[O-])s2)n[nH]c1=O | < 1000 |
| CCn1cc(C(=O)O)c(=O)c2cnc(N3CCN(C(=S)Nc4cccc(C(F)(F)F)c4)CC3)nc21 | 100 |
| CCn1cc(C(=O)O)c(=O)c2cnc(N3CCNCC3)nc21 | < 100 |
| CCn1cc(C(=O)O)c(=O)c2cc(F)c(N3CCN(C(=S)Nc4cccc(C(F)(F)F)c4)CC3)cc21 | < 1000 |
| CCn1cc(C(=O)O)c(=O)c2cnc(N3CCN(C(=S)Nc4ccccc4C(F)(F)F)CC3)nc21 | < 1000 |
| O=C(NCc1cccnc1)c1ccc([N+](=O)[O-])o1 | < 100 |
